Assay outcomes from PubChem.
Shown are actives, neighbours in structure and some others; about 0.9% of the full set was active somewhere.
Calb biofilm kill = mixtures killing C. albicans biofilm | C. albicans biofilm persisters + clotrimazole, fluorescence viability; primary screen in compound mixtures of four per well | inhibition, % at 7.6 µM | 0.02% of 120,000 active;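 active = inhibition above 30.3% in the primary screen of four-compound pools, then above 30% when the compound was retested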;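 note: compounds exposed to preformed 24 h biofilms for 48 h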
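Probe or stimulus – Clotrimazole 50 µg/mL co-treatment · System – C. albicans biofilms · Schedule – 24 h biofilm formation, then 48 h compound exposure, 37 °C · Evaluation – percent inhibition of biofilm viability · Technique – 2-h Alamar Blue fluorescence, 535/590 nm excitation/emission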
S1P4 agonist = activates the human S1P4 receptor; O95977; S1P4-expressing cell line, agonist reporter assay; activation, % at 4.98 µM; 0.35% of 220,000 active; in the data active = activation above about 11%
S1P3 antag-1 = blocks the human S1P3 receptor. Q99500. CHO S1P3 NFAT-BLA reporter, FRET fluorescence, antagonist mode. inhibition, % at 4.98 µM. 0.27% of 170,000 active. AID 485;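 active = inhibition above the plate cutoff, the mean inhibition of test wells on that plate plus 3 SD, cut at about 28% in these data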;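 note: cells challenged with S1P at its EC80 of 0.8 µM; blue over green emission ratio from cleaved BLA substrate after 4 h stimulation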
S1P4 antagonist = blocks the human S1P4 receptor | O95977 | S1P4-expressing cells, antagonist mode, reporter read-out | inhibition, % at 4.98 µM | 0.26% of 220,000 active | AID 1510; in the data active = inhibition above about 29%
MDM2 E3 inh = blocks human Mdm2 ubiquitin ligase activity. 0.11% of 210,000 active. AID 1230. cell-based MDM2 ubiquitination luciferase reporter, 2 h; 0 = plate control, 100 = twice control, blank-subtracted. signal enhancement, % at 5 µM;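 active = signal enhancement of 30% or more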;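 note: luminescence tracks abundance of the self-degrading MDM2-luciferase fusion protein; higher signal means inhibition of MDM2 E3 ligase activity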
Target sequence (Q00987 whole entry, looked up, the tested form may be a part): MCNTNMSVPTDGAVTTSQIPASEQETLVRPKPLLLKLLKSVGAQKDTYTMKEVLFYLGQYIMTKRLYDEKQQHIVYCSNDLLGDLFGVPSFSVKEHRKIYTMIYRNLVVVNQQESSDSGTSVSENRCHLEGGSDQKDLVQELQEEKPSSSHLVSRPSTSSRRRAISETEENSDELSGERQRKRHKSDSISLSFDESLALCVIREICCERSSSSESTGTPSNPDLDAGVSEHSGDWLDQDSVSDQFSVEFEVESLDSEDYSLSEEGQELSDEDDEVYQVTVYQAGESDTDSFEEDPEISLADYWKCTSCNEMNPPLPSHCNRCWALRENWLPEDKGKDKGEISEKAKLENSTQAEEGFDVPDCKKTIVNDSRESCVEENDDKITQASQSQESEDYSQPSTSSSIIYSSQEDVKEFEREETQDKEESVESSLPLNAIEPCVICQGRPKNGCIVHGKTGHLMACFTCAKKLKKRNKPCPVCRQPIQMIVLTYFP
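test system = mammalian cells stably expressing self-ubiquitinating, self-degrading MDM2 E3–luciferase fusion | quantity = 2000 cells/well | incubation = cell settling 4 h, compound treatment 2 h, both 37 °C | signal = luminescence with SteadyLite reagent, 15 min at room temperature | evaluation = % enhancement relative to plate controls after blank subtraction | benchmarks = plate controls and plate blanks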
S1P3 antag-2 = human S1P3 receptor antagonism, confirmation; shares compounds with S1P3 antag-1; CHO S1P3 NFAT-BLA reporter, FRET, antagonist mode; AID 1429; inhibition, % at 4.98 µM; 30% of 240 active;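 active = inhibition above the hit threshold that was computed for the earlier primary screen, cut at about 30% in these data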
Of the large screens only hits and unclear results are named; the others gave an inactive call (follow-up assays come after a bar, where shown).

COC(=O)c1c(C(=O)OC)c(-c2cccc(Cl)c2)n2c1CS(=O)C2 (centres undefined)	none
Cc1ccccc1N(CC(=O)Nc1ccccc1C(=O)NCc1ccco1)S(=O)(=O)c1ccccc1	none
CCCC(=O)Nc1ccc(Nc2ccccc2)cc1	S1P3 antag-1 101 | S1P3 antag-2 inactive
Cn1c(-c2c(N)n(-c3ccccc3)c3nc4ccccc4nc23)nc2ccccc21	S1P3 antag-1 68 | S1P3 antag-2 45
CN(C(=O)Nc1ccc(Cl)cc1Cl)C1CCCC1	none
O=C1N/C(=C\c2ccc(O)cc2)C(O)=C1C=NCc1ccccc1	S1P3 antag-1 29 | S1P3 antag-2 inactive
Cc1[nH]c2ccccc2c1/C=N/Nc1ccc([N+](=O)[O-])cc1	S1P3 antag-1 40 | S1P3 antag-2 inactive
O=C(Nc1ccc(F)cc1)C(Cc1ccccc1)n1cccc1 (centres undefined)	S1P3 antag-1 36 | S1P3 antag-2 inactive
COc1c(F)c(F)c(C(=O)Nc2ccc(-c3nc4ccccc4[nH]3)cc2)c(F)c1F	S1P3 antag-1 28 | S1P3 antag-2 inactive
CC(C)(C)OC(=O)CNC(=O)c1[nH]cnc1C(=O)Nc1ccc(Cl)cc1	none (no result: S1P4 agonist, S1P3 antag-1, S1P4 antagonist)
O=C(Nc1nnc(SCc2cccc3ccccc23)s1)C1COc2ccccc2O1 (centres undefined)	none
Cc1[nH]c2ccccc2c1C(=O)C(=O)NCC1CCCO1 (centres undefined)	S1P3 antag-1 53 | S1P3 antag-2 inactive
CCCCCCCCCn1c2c(c(=N)c3c1CCC3)CCCC2	S1P3 antag-1 55 | S1P3 antag-2 41
Cc1cc(Br)ccc1S(=O)(=O)n1ccnc1C	none
COc1cccc(OC)c1C(=O)Nc1nc2cc3c(cc2s1)OCO3	S1P3 antag-1 33 | S1P3 antag-2 inactive
COc1ccccc1N1CCN(C(=O)Cn2nc3n(C)c4ccccc4n3c(=O)c2=O)CC1	none
COCCNC(=S)N/N=C/c1ccc(-c2ccc([N+](=O)[O-])cc2)o1	S1P3 antag-1 31 | S1P3 antag-2 32
COCCCNC(=O)CCn1c(=O)c2ccccc2n(Cc2cccc([N+](=O)[O-])c2)c1=O	none
CN(Cc1cc(=O)n2ccsc2n1)c1ccccc1	none
CCOc1ccc(-c2nnc(SCC(=O)Nc3cc(C)on3)o2)cc1	S1P3 antag-1 33 | S1P3 antag-2 inactive
COc1ccc(-n2c(C)cc(/C=N/Nc3nnc(C)n3N)c2C)cc1	S1P3 antag-1 31 (no result: MDM2 E3 inh) | S1P3 antag-2 inactive
O=C(/C(=C\c1ccccc1)c1nc2ccccc2[nH]1)c1ccc(Cl)cc1	none
CCOC(=O)COc1cnc2ccccc2n1	none
Cc1ccc(-c2cn3nc(-c4ccccc4)c(-c4ccccc4)nc3n2)cc1	S1P3 antag-1 50 | S1P3 antag-2 inactive
CN(C(=O)CC1C(=O)NCCN1CC(c1ccccc1)c1ccccc1)C(C1CC1)C1CC1 (centres undefined)	S1P3 antag-1 29 | S1P3 antag-2 inactive
O=C(COC(=O)c1ccc([N+](=O)[O-])o1)Nc1cccc(S(=O)(=O)N2CCCCC2)c1	none
Cc1ccccc1C(=O)N1CCN(c2ccc(NC(=O)c3ccc4c(c3)OCO4)cc2)CC1	S1P3 antag-1 30 | S1P3 antag-2 36
C=CCn1c(SCC(=O)c2ccc(O)c(O)c2)nnc1-c1ccccc1OC	none (no result: Calb biofilm kill)
O=C(NC1CCCC1)c1cc(COc2ccc3ncccc3c2)on1	S1P3 antag-1 35 | S1P3 antag-2 inactive
O=C(N/N=C/c1cn(-c2ccccc2)nc1-c1cc2ccccc2o1)c1c[nH]c2ccccc12	S1P3 antag-1 31 (no result: MDM2 E3 inh) | S1P3 antag-2 inactive
Cc1ccc(S(=O)(=O)NCc2ccncc2)c(C)c1C	S1P3 antag-1 35 | S1P3 antag-2 inactive
Cc1nn(-c2ccc(F)cc2)c(C)c1CN1CCN(CCC(C)C)C(CCO)C1 (centres undefined)	none
CCCC[C@@H]1C[C@H]1[C@@H](NC(=O)c1cccs1)c1ccc(Cl)cc1	S1P3 antag-1 48 (no result: MDM2 E3 inh) | S1P3 antag-2 69
O=C(COC(=O)CCCOc1ccc(Cl)cc1Cl)Nc1cccc(Cl)c1	S1P3 antag-1 43 | S1P3 antag-2 inactive
O=C(Cc1cccs1)Nc1ccccc1NC(=O)Cc1cccs1	none (no result: Calb biofilm kill)
Cc1ccc(S(=O)(=O)Oc2ccccc2/C=N/N=C(N)N)cc1	S1P3 antag-1 36 | S1P3 antag-2 inactive
CC(C)CCN1CCN(Cc2cccs2)CC1CCO (centres undefined)	none
CCOC(=O)Cc1csc(N/C(=N/S(=O)(=O)c2cc(Br)ccc2OCC)c2ccccc2)n1	none
O=C(CSc1nc2ccccc2c(=O)n1CCCO)NCc1ccccc1	none (no result: Calb biofilm kill)
O=C(Cc1ccccc1)NC(NCCc1ccccc1)C(Cl)(Cl)Cl (centres undefined)	none (no result: Calb biofilm kill, S1P3 antag-1)
O=C(c1ccc2c(c1)OCCCO2)N1CCCCC1	none
CC(C)[C@H](NC(=O)OC(C)(C)C)c1nnc(S(=O)(=O)Cc2c(F)cccc2Cl)o1	none (no result: Calb biofilm kill, S1P4 agonist, S1P4 antagonist, MDM2 E3 inh)
Fc1ccc(CNC(=S)Nc2cccc(Cl)c2)cc1	S1P3 antag-1 28 (no result: MDM2 E3 inh) | S1P3 antag-2 inactive
S=C(NCc1ccncc1)Nc1cccc(Cl)c1	none
CCn1cc(CNC(=O)/C=C/c2ccc([N+](=O)[O-])cc2)cn1	none
Cc1c(N=C2N=C(NC(=O)Nc3ccc(Cl)cc3)c3ccccc32)c(=O)n(-c2ccccc2)n1C	S1P3 antag-1 40 | S1P3 antag-2 inactive
Cc1nn(-c2ccccc2)c(Cl)c1/C=N/NC(=O)c1ccc(CNc2ccccc2)o1	S1P3 antag-1 28 | S1P3 antag-2 inactive
O=C(COC(=O)c1cnc(Cl)c(Cl)c1)NCCC1=CCCCC1	S1P3 antag-1 33 | S1P3 antag-2 inactive
O=C(COc1ncnc2c(Cl)cc(Cl)cc12)Nc1cc([N+](=O)[O-])ccc1Cl	none
COc1ccc2[nH]c3c(N4CCc5ccccc5C4)ncnc3c2c1	S1P3 antag-1 31 | S1P3 antag-2 inactive
CC(C(=O)Nc1cccc(Br)c1)c1ccc([N+](=O)[O-])cc1 (centres undefined)	S1P3 antag-1 30 | S1P3 antag-2 inactive
COc1ccc(/C=C/C(=O)c2ccccc2O)cc1	none (no result: MDM2 E3 inh)
CN(C)c1ccc(/C=N/NC(=O)Cn2nnc3ccccc32)cc1	none
CC(C)[C@H](NC(=O)c1ccco1)C(=O)OCC(=O)Nc1ccccc1OC(F)F	none
COc1ccc(N2CCN(CC(=O)Nc3c(C)cc(C)cc3C)CC2)cc1	none (no result: Calb biofilm kill)
Cc1ccc(C23CC4CC(CC(CC(=O)N5CCOCC5)(C4)C2)C3)cc1	none (no result: S1P3 antag-1)
Cc1ccccc1-c1nc(CS(=O)CC(=O)NCCCN(C)c2ccccc2)c(C)o1 (centres undefined)	none (no result: Calb biofilm kill)
CSc1ccc(/C=C/c2cc(=O)c3ccccc3[nH]2)cc1	S1P3 antag-1 30 | S1P3 antag-2 inactive
CCc1ccc(NC(=O)C(C)OC(=O)CCC(=O)c2cccs2)cc1 (centres undefined)	none
COc1ccc(CN(CC2CCC(C(=O)O)CC2)C(=S)Nc2cc(C)ccc2C)cc1 (centres undefined)	S1P3 antag-1 33 | S1P3 antag-2 inactive
Cc1cc2cc(CNC(=O)Nc3ccccc3)ccc2[nH]1	none
